Measured values taken from ChEMBL document CHEMBL1128535, “Synthesis using a Fmoc-based strategy and biological activities of some reduced peptide bond pseudopeptide analogues of dynorphin A1” (J Med Chem, 1995).
*1 amine or outer side, *2 acyl side, *3 side chain or, on linkers, in order; H or OH if unused. Where a SMILES comes first, the peptide text is derived from it. Side-chain parts run from the residue outwards. [ ]: non-standard residue; d: D form. The star is where a group is joined. X2 = CC[C@H](C)[C@H](NC[C@H](CCCCN)N*)C(=O)N[C@@H](CCCN=C(N)N)C(=O)N1CCC[C@H]1C(=O)N[C@@H](CCCCN)C(N)=O; N(2-aminoethyl)Phe = O=C([C@H](Cc1ccccc1)N(CCN[*:3])[*:1])[*:2]; X4 = CC(C)C[C@@H](CN([C@@H](CCCN=C(N)N)C(=O)[*:2])[*:1])N[*:3]; X5 = NCCCC[C@@H](CN([C@@H](CCCN=C(N)N)C(=O)[*:2])[*:1])N[*:3]; X1 = CC(C)C[C@@H](C(=O)[*:2])N(C[C@H](Cc1ccccc1)N[*:3])[*:1]

Columns and labels:
Cavia porcellus [1] = species on record: Cavia porcellus; assay: Binding affinity against smooth muscle tissue of Guinea pig ileum; type: functional
Procedure, shortened: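 Longitudinal muscle–myenteric plexus strips from male Hartley guinea pigs (250–500 g) in oxygenated Krebs buffer at 37 °C under 1 g tension. Transmural stimulation at 0.1 Hz, 0.4 ms, supramaximal voltage, with no peptidase inhibitors. Cumulative agonist doses every 3 min; % inhibition of contraction height measured. IC50 from a Hill-equation fit of mean data from 2–4 tissues.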

[2] = target: Kappa-type opioid receptor (Cavia porcellus, UniProt P41144); assay: Binding affinity against Opioid receptor kappa 1 of Guinea pig brain homogenate using [3H]U-69593; type: tissue-based
Mu-type opioid receptor = Mu-type opioid receptor (Cavia porcellus, UniProt P97266); assay: Binding affinity against Opioid receptor mu 1 from Guinea pig brain homogenate using [3H]DAMGO; type: tissue-based
Cavia porcellus [3] = species on record: Cavia porcellus; assay: Selectivity as ratio of IC50 for mu and kappa opioid receptors
[4] = target: Kappa-type opioid receptor (Cavia porcellus) (UniProt P41144); assay: Ratio of IC50 for central and peripheral kappa opioid receptor binding in guinea pig
[5] = Selectivity as ratio of IC50 for delta and mu opioid receptors; details: Cavia porcellus

Sequence of Kappa-type opioid receptor (Cavia porcellus) (P41144 whole entry): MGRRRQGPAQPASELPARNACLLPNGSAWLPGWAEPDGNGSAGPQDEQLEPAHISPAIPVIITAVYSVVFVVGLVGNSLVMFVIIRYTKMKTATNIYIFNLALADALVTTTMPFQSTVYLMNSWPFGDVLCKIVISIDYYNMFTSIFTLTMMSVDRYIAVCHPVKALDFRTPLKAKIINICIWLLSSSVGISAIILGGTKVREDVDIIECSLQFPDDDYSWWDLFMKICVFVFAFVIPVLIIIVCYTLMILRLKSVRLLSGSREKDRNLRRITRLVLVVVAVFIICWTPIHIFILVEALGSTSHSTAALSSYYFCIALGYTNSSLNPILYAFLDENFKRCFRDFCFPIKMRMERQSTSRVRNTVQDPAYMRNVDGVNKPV
Sequence of Kappa-type opioid receptor (P41144 whole entry): as above
Sequence of Mu-type opioid receptor (P97266 whole entry): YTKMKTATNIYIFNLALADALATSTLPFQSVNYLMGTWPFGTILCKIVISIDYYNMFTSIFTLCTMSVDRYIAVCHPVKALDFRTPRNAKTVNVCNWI

CC[C@H](C)[C@H](NC(=O)[C@H](CCCN=C(N)N)NC[C@H](CCCCN)NC(=O)[C@H](CC(C)C)NC(=O)[C@H](Cc1ccccc1)NC(=O)CNC(=O)CNC(=O)[C@@H](N)Cc1ccc(O)cc1)C(=O)N[C@@H](CCCN=C(N)N)C(=O)N1CCC[C@H]1C(=O)N[C@@H](CCCCN)C(N)=O gave an IC50 (Cavia porcellus [1]) of 70.6 nM, an IC50 [2] of 0.9 nM and an IC50 (Mu-type opioid receptor) of 9 nM.

Work on CC[C@H](C)[C@H](NC(=O)[C@H](CCCN=C(N)N)NC(=O)[C@H](CCCN=C(N)N)NC(=O)[C@H](CC(C)C)NC(=O)[C@H](Cc1ccccc1)NCCNC(=O)CNC(=O)[C@@H](N)Cc1ccc(O)cc1)C(=O)N[C@@H](CCCN=C(N)N)C(=O)N1CCC[C@H]1C(=O)N[C@@H](CCCCN)C(N)=O (H-[N(2-aminoethyl)Phe]([Gly-Tyr])LRRIRPK-NH2) yielded an IC50 (Cavia porcellus [1]) of 20.5 nM, an IC50 [2] of 17 nM and an IC50 (Mu-type opioid receptor) of 1040 nM.

Work on CC[C@H](C)[C@H](NC(=O)[C@H](CCCN=C(N)N)NC(=O)[C@H](CCCN=C(N)N)NC(=O)[C@H](CC(C)C)NC(=O)[C@H](Cc1ccccc1)NC(=O)CNC(=O)CNC(=O)[C@@H](N)Cc1ccc(O)cc1)C(=O)N[C@@H](CCCCN)CN1CCC[C@H]1C(=O)N[C@@H](CCCCN)C(N)=O yielded an IC50 (Cavia porcellus [1]) of 2.1 nM, an IC50 [2] of 0.24 nM and an IC50 (Mu-type opioid receptor) of 5.2 nM.

For CC[C@H](C)[C@H](NC[C@H](CCCCN)NC(=O)[C@H](CCCN=C(N)N)NC(=O)[C@H](CC(C)C)NC(=O)[C@H](Cc1ccccc1)NC(=O)CNC(=O)CNC(=O)[C@@H](N)Cc1ccc(O)cc1)C(=O)N[C@@H](CCCN=C(N)N)C(=O)N1CCC[C@H]1C(=O)N[C@@H](CCCCN)C(N)=O (H-YGGFLR-X2), the IC50 (Cavia porcellus [1]) was 2.8 nM, the IC50 [2] was 0.16 nM and the IC50 (Mu-type opioid receptor) was 9.2 nM.

In the case of CC[C@H](C)[C@H](NC(=O)[C@H](CCCN=C(N)N)NC(=O)[C@H](CCCN=C(N)N)NC[C@H](CC(C)C)NC(=O)[C@H](Cc1ccccc1)NC(=O)CNC(=O)CNC(=O)[C@@H](N)Cc1ccc(O)cc1)C(=O)N[C@@H](CCCN=C(N)N)C(=O)N1CCC[C@H]1C(=O)N[C@@H](CCCCN)C(N)=O (H-[X4]([Phe-Gly-Gly-Tyr])RIRPK-NH2), the IC50 (Cavia porcellus [1]) is reported as 21 nM, the IC50 [2] is reported as 0.61 nM and the IC50 (Mu-type opioid receptor) is reported as 0.64 nM. The Selectivity (Cavia porcellus [3]) was 1, the Ratio [4] was 30.4 and the Selectivity [5] was 52.

Work on CC[C@H](C)[C@H](NC(=O)[C@H](CCCN=C(N)N)NC(=O)[C@H](CCCN=C(N)N)NC(=O)[C@H](CC(C)C)NC(=O)[C@H](Cc1ccccc1)NC(=O)CNC(=O)CNC[C@@H](N)Cc1ccc(O)cc1)C(=O)N[C@@H](CCCN=C(N)N)C(=O)N1CCC[C@H]1C(=O)N[C@@H](CCCCN)C(N)=O yielded an IC50 (Cavia porcellus [1]) of 308 nM, an IC50 [2] of 8 nM and an IC50 (Mu-type opioid receptor) of 96 nM. The Selectivity (Cavia porcellus [3]) was 12, the Ratio [4] was 38.5 and the Selectivity [5] was 25.

Work on CC[C@H](C)[C@H](NC(=O)[C@H](CCCN=C(N)N)NC(=O)[C@H](CCCN=C(N)N)NC[C@H](CCCCN)NC(=O)[C@H](Cc1ccccc1)NC(=O)CNC(=O)CNC(=O)[C@@H](N)Cc1ccc(O)cc1)C(=O)N[C@@H](CCCN=C(N)N)C(=O)N1CCC[C@H]1C(=O)N[C@@H](CCCCN)C(N)=O (H-[X5]([Phe-Gly-Gly-Tyr])RIRPK-NH2) yielded a Ratio [4] of 78.4 and a Selectivity [5] of 59.

CC[C@H](C)[C@@H](CN[C@@H](CCCN=C(N)N)C(=O)N1CCC[C@H]1C(=O)N[C@@H](CCCCN)C(N)=O)NC(=O)[C@H](CCCN=C(N)N)NC(=O)[C@H](CCCN=C(N)N)NC(=O)[C@H](CC(C)C)NC(=O)[C@H](Cc1ccccc1)NC(=O)CNC(=O)CNC(=O)[C@@H](N)Cc1ccc(O)cc1 showed an IC50 (Cavia porcellus [1]) of 3.7 nM, an IC50 [2] of 0.36 nM and an IC50 (Mu-type opioid receptor) of 4 nM.

Molecule CC[C@H](C)[C@H](NC(=O)[C@H](CCCN=C(N)N)NC(=O)[C@H](CCCN=C(N)N)NC(=O)[C@H](CC(C)C)NC[C@H](Cc1ccccc1)NC(=O)CNC(=O)CNC(=O)[C@@H](N)Cc1ccc(O)cc1)C(=O)N[C@@H](CCCN=C(N)N)C(=O)N1CCC[C@H]1C(=O)N[C@@H](CCCCN)C(N)=O (H-[X1]([Gly-Gly-Tyr])RRIRPK-NH2) has an IC50 (Cavia porcellus [1]) of 16.6 nM, an IC50 [2] of 0.55 nM and an IC50 (Mu-type opioid receptor) of 12 nM.
